# According to ChEMBL document CHEMBL1926642, “Relevance of the C-5 position to schweinfurthin induced cytotoxicity” (2011):
# How the values were obtained:
# Type in all cases: functional
# RPMI-8226 = assay: Growth inhibition of human RPMI8226 cells after 48 hrs by sulforhodamine B assay; conditions: RPMI-8226, 48 h
# CCRF-CEM = assay: Growth inhibition of human CCRF-CEM cells after 48 hrs by sulforhodamine B assay
# NCI-H522 = assay: Growth inhibition of human NCI-H522 cells after 48 hrs by sulforhodamine B assay; conditions: NCI-H522, 48 h
# OVCAR-5 = assay: Growth inhibition of human OVCAR5 cells after 48 hrs by sulforhodamine B assay; conditions: OVCAR-5, 48 h
# U-251 = assay: Growth inhibition of human U251 cells after 48 hrs by sulforhodamine B assay; conditions: U-251, 48 h
# SK-OV-3 = assay: Growth inhibition of human SKOV3 cells after 48 hrs by sulforhodamine B assay; conditions: SK-OV-3, 48 h
# HCT-15 = assay: Growth inhibition of human HCT15 cells after 48 hrs by sulforhodamine B assay; conditions: HCT-15, 48 h
# K562 = assay: Growth inhibition of human K562 cells after 48 hrs by sulforhodamine B assay; conditions: K562, 48 h
# NCI-H23 = assay: Growth inhibition of human NCI-H23 cells after 48 hrs by sulforhodamine B assay; conditions: NCI-H23, 48 h
# NCI-H322M = assay: Growth inhibition of human NCI-H322M cells after 48 hrs by sulforhodamine B assay
# HL-60(TB) = assay: Growth inhibition of human HL-60(TB) cells after 48 hrs by sulforhodamine B assay; conditions: HL-60, 48 h
# How it was run: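 Run in the NCI 60 cell-line screen as the full 5-dose assay that follows initial single-dose testing; GI50 is read from the dose series.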
# HCC 2998 = assay: Growth inhibition of human HCC2998 cells after 48 hrs by sulforhodamine B assay; conditions: HCC 2998, 48 h
# NCI-H226 = assay: Growth inhibition of human NCI-H226 cells after 48 hrs by sulforhodamine B assay; conditions: NCI-H226, 48 h
# HOP-62 = assay: Growth inhibition of human HOP62 cells after 48 hrs by sulforhodamine B assay; conditions: HOP-62, 48 h
# HCT-116 = assay: Growth inhibition of human HCT116 cells after 48 hrs by sulforhodamine B assay; conditions: HCT-116, 48 h
# ACHN = assay: Growth inhibition of human ACHN cells after 48 hrs by sulforhodamine B assay
# T47D = assay: Growth inhibition of human T47D cells after 48 hrs by sulforhodamine B assay
structure (smiles),measurement,setting,value
COc1cc(/C=C/c2cc(O)c3c(c2)C[C@@H]2C(C)(C)[C@H](O)CC[C@@]2(C)O3)cc(O)c1C/C=C(\C)CCC=C(C)C,GI50,RPMI-8226,0.0105 µM
same,LC50,RPMI-8226,100 µM
same,TGI,RPMI-8226; read-out: pTGI (converted),0.347 µM
same,GI50,CCRF-CEM,0.12 µM
same,LC50,CCRF-CEM,100 µM
same,TGI,CCRF-CEM; read-out: pTGI (converted),4.37 µM
same,GI50,NCI-H522,1.91 µM
same,LC50,NCI-H522,52.5 µM
same,TGI,NCI-H522; read-out: pTGI (converted),11 µM
same,GI50,OVCAR-5,2.51 µM
same,LC50,OVCAR-5,45.7 µM
same,TGI,OVCAR-5; read-out: pTGI (converted),13.2 µM
same,GI50,U-251,0.0759 µM
same,LC50,U-251,10.7 µM
same,TGI,U-251; read-out: pTGI (converted),2.63 µM
same,GI50,SK-OV-3,1.38 µM
same,LC50,SK-OV-3,38 µM
same,TGI,SK-OV-3; read-out: pTGI (converted),14.8 µM
same,GI50,HCT-15,1.12 µM
same,LC50,HCT-15,7.94 µM
same,TGI,HCT-15; read-out: pTGI (converted),2.95 µM
same,GI50,K562,0.263 µM
same,LC50,K562,100 µM
same,TGI,K562; read-out: pTGI (converted),6.92 µM
same,GI50,NCI-H23,1.51 µM
same,LC50,NCI-H23,26.3 µM
same,TGI,NCI-H23; read-out: pTGI (converted),4.47 µM
same,GI50,NCI-H322M,3.39 µM
same,LC50,NCI-H322M,43.7 µM
same,TGI,NCI-H322M; read-out: pTGI (converted),14.1 µM
same,GI50,HL-60(TB),0.0468 µM
same,CC50,HL-60(TB); read-out: pLC50 (the source's name) (converted),37.2 µM
same,TGI,HL-60(TB); read-out: pTGI (converted),1.45 µM
same,GI50,HCC 2998,0.851 µM
same,LC50,HCC 2998,9.33 µM
same,TGI,HCC 2998; read-out: pTGI (converted),2.95 µM
same,GI50,NCI-H226,5.89 µM
same,LC50,NCI-H226,55 µM
same,TGI,NCI-H226; read-out: pTGI (converted),21.4 µM
same,GI50,HOP-62,0.479 µM
same,LC50,HOP-62,30.2 µM
same,TGI,HOP-62; read-out: pTGI (converted),8.13 µM
same,GI50,HCT-116,0.603 µM
same,LC50,HCT-116,6.31 µM
same,TGI,HCT-116; read-out: pTGI (converted),2.34 µM
same,GI50,ACHN,1.78 µM
same,LC50,ACHN,36.3 µM
same,TGI,ACHN; read-out: pTGI (converted),12 µM
same,GI50,T47D,1.41 µM
